Values after ≈ are worked out from the molar mass of the structure shown.
How the values were obtained:
Assay type in all cases: functional
[1] = tested on: Mycobacterium avium; assay: Minimum Inhibitory Concentration in clinical isolates against Mycobacterium avium complex 101
Summary of the method: (§1)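 Broth macrodilution in tubes of modified Middlebrook 7H10 broth (agar and malachite green omitted) with 10% OADC and 0.05% Tween 80 at pH 5.8. Cultures were grown 3 days at 37 °C on a rotary shaker, then diluted with 7H10 broth to 1 Klett unit/mL. Stocks were made in water or DMSO and filter-sterilised; 2-fold serial dilutions were tested. Tubes shaken 7–10 days at 37 °C, with a drug-free control. MIC = lowest concentration (μg/mL) with no visible turbidity.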

[2] = tested on: Mycobacterium kansasii; assay: Minimum Inhibitory Concentration against clinical isolates of Mycobacterium kansasii S
Summary of the method: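 Grown 3 days at 37 °C on a rotary shaker in modified Middlebrook 7H10 broth (agar and malachite green omitted) with 10% OADC and 0.05% Tween 80. Diluted to 1 Klett unit/mL. Tubes held serial 2-fold dilutions in 7H10 broth at pH 5.8, from stocks in water or DMSO, and were shaken at 37 °C for 7–10 days with a drug-free control. MIC was the lowest concentration with no visible turbidity.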

[3] = tested on: Mycobacterium tuberculosis; assay: Minimum Inhibitory Concentration against Mycobacterium tuberculosis ATCC 35801; summary of the method: as §1
[4] = tested on: Mycobacterium tuberculosis; assay: Minimum Inhibitory Concentration against Mycobacterium tuberculosis ATCC 27294; summary of the method: as §1
[5] = tested on: Mycobacterium avium; assay: Minimum Inhibitory Concentration in clinical isolates against Mycobacterium avium complex ATCC 49601; summary of the method: as §1
[6] = tested on: Mycobacterium avium; assay: Minimum Inhibitory Concentration against clinical isolates of Mycobacterium avium complex ATCC 49601; summary of the method: as §1
[7] = Mycobacterium tuberculosis, ATCC 27294, read-out: MIC

Row | SMILES | MIC [1] [µg/mL] | MIC [2] [µg/mL] | MIC [3] [µg/mL] | MIC [4, 7] [µg/mL] | MIC [5] [µg/mL] | MIC [4] [µg/mL] | MIC [6] [µg/mL]
1 | O=C(O)c1cnccn1 [PYRAZINOIC ACID] | > 1020 | 256 (≈ 2060 µM) | 32 (≈ 258 µM) | 32 (≈ 258 µM) | > 1020 |  | 
2 | O=C(Oc1ccc(F)cc1)c1cnccn1 | 128 (≈ 587 µM) | 64 (≈ 293 µM) |  | 32 (≈ 147 µM) | 128 (≈ 587 µM) | 32 (≈ 147 µM) | 
3 | NC(=O)c1cnccn1 [PYRAZINAMIDE] | > 2050 | 2050 (≈ 16600 µM) | 32 (≈ 260 µM) | 16 (≈ 130 µM) | > 2050 |  | 
4 | CCCCCCCCCCOC(=O)c1cnc(F)cn1 | 32 (≈ 113 µM) | 1 (≈ 3.54 µM) | 4 (≈ 14.2 µM) | 2 (≈ 7.08 µM) |  |  | 32 (≈ 113 µM)
5 | Cc1cnc(C(=O)O)cn1 | 1020 (≈ 7410 µM) | 1020 (≈ 7410 µM) | 64 (≈ 463 µM) | 64 (≈ 463 µM) | > 1020 |  | 
6 | CC(OC(=O)c1cnc(Cl)cn1)c1ccc(Br)cc1 (centres undefined) | 32 (≈ 93.7 µM) | 0.25 (≈ 0.732 µM) | 8 (≈ 23.4 µM) | 2 (≈ 5.85 µM) |  |  | 16 (≈ 46.8 µM)
7 | COC(=O)c1cnc(C)cn1 | > 256 | 32 (≈ 210 µM) | 8 (≈ 52.6 µM) | 16 (≈ 105 µM) |  |  | > 256
8 | CCCCCCCCCC(C)(C)OC(=O)c1cnc(Cl)cn1 | 256 (≈ 783 µM) | 0.5 (≈ 1.53 µM) | 1 (≈ 3.06 µM) | 8 (≈ 24.5 µM) |  |  | 256 (≈ 783 µM)
9 | CC(C)(C)OC(=O)c1cnc(Cl)cn1 | 128 (≈ 596 µM) | < 1 | 0.5 (≈ 2.33 µM) | 0.25 (≈ 1.16 µM) |  |  | 128 (≈ 596 µM)
10 | O=C(O)c1cnc(Cl)cn1 |  | 64 (≈ 404 µM) | 64 (≈ 404 µM) | 64 (≈ 404 µM) | > 1020 |  | 

From ChEMBL document CHEMBL1128446, “Pyrazinoic acid esters with broad spectrum in vitro antimycobacterial activity” (1995)
